Assay results published in ChEMBL document CHEMBL4118199 (J Med Chem, 2018).

How the values were obtained:
[1] = Stability in pH 6.5 PBS buffer at 1 mM after 12 hrs by HPLC analysis; assay type: physicochemical; conditions: read-out: Stability
In short: (§1)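 Compound in DMSO added to 1x PBS adjusted with HCl/NaOH to pH 6.5, 7.4 or 8.0, giving about 1 mM final. Sulfonyl fluoride hydrolysis followed by analytical HPLC over 12 h. Peak measured right after buffer addition set as 0 h reference. Reported as residual % of intact R-SO2F.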

[2] = Stability in pH 8 PBS buffer at 1 mM after 2 hrs by HPLC analysis; assay type: physicochemical; conditions: read-out: Stability; in short: as §1
[3] = species: Homo sapiens; test: Selectivity ratio of IC50 for human 20S constitutive proteasome beta-5 to IC50 for human 20S constitutive proteasome beta-2
[4] = Stability in pH 7.4 PBS buffer at 1 mM after 1 hr by HPLC analysis; assay type: physicochemical; conditions: read-out: Stability; in short: as §1
[5] = target: T1, Proteasome Macropain subunit MB1 (Homo sapiens, UniProt P28074); test: Inhibition of human 20S constitutive proteasome beta-5 using Suc-LLVY-AMC as substrate after 60 mins by fluorescence assay
T1 sequence (P28074 whole entry): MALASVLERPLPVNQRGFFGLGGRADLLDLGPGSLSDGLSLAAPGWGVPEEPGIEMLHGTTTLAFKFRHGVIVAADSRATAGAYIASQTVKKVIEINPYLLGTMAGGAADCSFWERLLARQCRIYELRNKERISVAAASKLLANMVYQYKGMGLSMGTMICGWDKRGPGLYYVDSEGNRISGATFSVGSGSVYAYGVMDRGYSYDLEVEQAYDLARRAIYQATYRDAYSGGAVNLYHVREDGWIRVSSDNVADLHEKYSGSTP
In short: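 Inhibitors preincubated 60 min at ambient temperature with shaking, final concentrations 0.1 nM–400 µM. Fluorogenic substrate at final 100 µM. Duplicates, three repetitions. IC50 obtained from a Hill-equation fit of % residual activity against log concentration.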

[6] = Stability in pH 7.4 PBS buffer at 1 mM after 6 hrs by HPLC analysis; assay type: physicochemical; conditions: read-out: Stability; in short: as §1
[7] = target: T2, Proteasome subunit beta type-8 (Homo sapiens, UniProt P28062); test: Inhibition of human 20S immunoproteasome beta-5 using Suc-LLVY-AMC as substrate after 60 mins by fluorescence assay
T2 sequence (P28062 whole entry): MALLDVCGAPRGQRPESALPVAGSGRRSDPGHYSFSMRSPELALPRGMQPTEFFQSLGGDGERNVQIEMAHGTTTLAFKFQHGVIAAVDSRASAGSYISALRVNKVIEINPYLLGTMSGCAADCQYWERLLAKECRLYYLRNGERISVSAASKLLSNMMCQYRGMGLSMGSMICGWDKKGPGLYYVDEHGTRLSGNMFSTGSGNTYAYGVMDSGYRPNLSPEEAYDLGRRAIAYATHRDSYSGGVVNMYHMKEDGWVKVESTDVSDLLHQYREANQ
In short: (§2)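 Purified 20S proteasome (final 2.5 nM) in kit assay buffer. Inhibitors preincubated 60 min at ambient temperature with shaking, final concentrations 0.1 nM–400 µM. Fluorogenic substrate at final 100 µM. Fluorescence (ex 360 nm, em 460 nm) read kinetically for 2 h at 25 °C. Duplicates, three repetitions. IC50 obtained from a Hill-equation fit of % residual activity against log concentration.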

[8] = target: T3, Proteasome subunit beta type-10 (Homo sapiens, UniProt P40306); test: Inhibition of human 20S immunoproteasome beta-2 using Bz-VGR-AMC as substrate after 60 mins by fluorescence assay; in short: as §2
T3 sequence (P40306 whole entry): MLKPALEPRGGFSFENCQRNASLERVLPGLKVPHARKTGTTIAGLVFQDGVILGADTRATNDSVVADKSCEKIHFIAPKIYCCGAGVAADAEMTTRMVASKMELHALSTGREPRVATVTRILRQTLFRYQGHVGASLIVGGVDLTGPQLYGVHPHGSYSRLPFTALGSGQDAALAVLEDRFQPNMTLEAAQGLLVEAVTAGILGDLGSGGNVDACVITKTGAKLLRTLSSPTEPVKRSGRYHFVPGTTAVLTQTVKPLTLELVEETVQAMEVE

[9] = species: Homo sapiens; test: Selectivity ratio of IC50 for human 20S immunoproteasome beta-5 to IC50 for human 20S immunoproteasome beta-2

| Compound | remaining at 12 h, 1000 µM [1] [%] | remaining at 2 h, 1000 µM [2] [%] | Ratio IC50 [3] | remaining at 1 h, 1000 µM [4] [%] | IC50 [5] [µM] | remaining at 6 h, 1000 µM [6] [%] | IC50 [7] [µM] | IC50 [8] [µM] | Ratio IC50 [9] |
| --- | --- | --- | --- | --- | --- | --- | --- | --- | --- |
| CC(C)C[C@H](NC(=O)[C@H](Cc1ccccc1)N=[N+]=[N-])C(=O)N[C@@H](CC(C)C)C(=O)N[C@@H](CCCCN)CS(=O)(=O)F | 75 | 50 | 96 | 90 | 67 | ≥ 50 | – | – | – |
| CC(C)C[C@H](NC(=O)[C@H](CC(C)C)NC(=O)[C@H](Cc1ccccc1)NC(=O)OCc1ccccc1)C(=O)N[C@@H](CCCNC(=N)N)CS(=O)(=O)F | 75 | 50 | 45 | 90 | 6.7 | ≥ 50 | 6.7 | 0.4 | 17 |
| CC(C)C[C@H](NC(=O)[C@H](Cc1ccccc1)N=[N+]=[N-])C(=O)N[C@@H](CC(C)C)C(=O)N[C@@H](CCCNC(=N)N)CS(=O)(=O)F | 75 | 50 | 110 | 90 | 39 | ≥ 50 | – | – | – |
| CC(=O)N[C@@H](Cc1ccccc1)C(=O)N[C@@H](CC(C)C)C(=O)N[C@@H](CC(C)C)C(=O)N[C@@H](CCCCN)CS(=O)(=O)F | 75 | 50 | 300 | 90 | > 100 | ≥ 50 | – | – | – |
| CC(C)C[C@H](NC(=O)[C@H](Cc1ccccc1)N=[N+]=[N-])C(=O)N[C@@H](CC(C)C)C(=O)N[C@@H](Cc1ccc(CN)cc1)CS(=O)(=O)F | 75 | 50 | 66 | 90 | 8.9 | ≥ 50 | 3.1 | 0.13 | 24 |
| CC(C)C[C@H](NC(=O)[C@H](CC(C)C)NC(=O)[C@H](Cc1ccccc1)NC(=O)OC(C)(C)C)C(=O)N[C@@H](CCCNC(=N)N)CS(=O)(=O)F | 75 | 50 | 40 | 90 | 27.8 | ≥ 50 | – | – | – |
| CC(C)C[C@H](NC(=O)[C@H](CC(C)C)NC(=O)[C@@H](N)Cc1ccccc1)C(=O)N[C@@H](CCCCN)CS(=O)(=O)F | 75 | 50 | > 1000 | 90 | > 100 | ≥ 50 | > 100 | 0.3 | > 1000 |
| CC(=O)N[C@@H](Cc1ccccc1)C(=O)N[C@@H](CC(C)C)C(=O)N[C@@H](CC(C)C)C(=O)N[C@@H](CCCNC(=N)N)CS(=O)(=O)F | 75 | 50 | 70 | 90 | 69 | ≥ 50 | – | – | – |
| CC(=O)N[C@@H](Cc1ccccc1)C(=O)N[C@@H](CC(C)C)C(=O)N[C@@H](CC(C)C)C(=O)N[C@@H](Cc1ccc(N)cc1)CS(=O)(=O)F | 75 | 50 | 0.1 | 90 | 0.21 | ≥ 50 | – | – | – |
| CC(C)C[C@H](NC(=O)[C@H](CC(C)C)NC(=O)[C@@H](N)Cc1ccccc1)C(=O)N[C@@H](CCCNC(=N)N)CS(=O)(=O)F | 75 | 50 | 560 | 90 | 140 | ≥ 50 | > 100 | 0.21 | > 1000 |
| CC(=O)N[C@@H](Cc1ccccc1)C(=O)N[C@@H](CC(C)C)C(=O)N[C@@H](CC(C)C)C(=O)N[C@@H](Cc1ccc(CN)cc1)CS(=O)(=O)F | 75 | 50 | 150 | 90 | 18 | ≥ 50 | 17.2 | 0.395 | 44 |
| CC(C)C[C@H](NC(=O)OCc1ccccc1)C(=O)N[C@@H](CC(C)C)C(=O)N[C@@H](CC(C)C)C(=O)N[C@@H](CCCNC(=N)N)CS(=O)(=O)F | 75 | 50 | 50 | 90 | 10 | ≥ 50 | 14 | 1.11 | 13 |
| CC(C)C[C@H](NC(=O)[C@H](CC(C)C)NC(=O)[C@@H](N)Cc1ccccc1)C(=O)N[C@@H](Cc1ccc(CN)cc1)CS(=O)(=O)F | 75 | 50 | 900 | 90 | 125 | ≥ 50 | 137 | 0.36 | 380 |
| CC(C)C[C@H](NC(=O)[C@H](Cc1ccccc1)N=[N+]=[N-])C(=O)N[C@@H](CC(C)C)C(=O)N[C@H](/C=C/S(C)(=O)=O)Cc1ccc(CN)cc1 | – | – | – | – | – | – | 1.8 | 0.0275 | – |
| CC(C)C[C@H](NC(=O)[C@H](CC(C)C)NC(=O)[C@@H](N)Cc1ccccc1)C(=O)N[C@@H](Cc1ccc(N)cc1)CS(=O)(=O)F | 75 | 50 | 4.3 | 90 | 0.95 | ≥ 50 | 0.45 | 0.2 | 2.3 |
| CC(C)C[C@H](NC(=O)[C@H](Cc1ccccc1)N=[N+]=[N-])C(=O)N[C@@H](CC(C)C)C(=O)N[C@@H](Cc1ccc(N)cc1)CS(=O)(=O)F | 75 | 50 | – | 90 | – | ≥ 50 | – | – | – |
